Consider 18 compounds from PubChem BioAssay AID588594 (Sanford-Burnham Center for Chemical Genomics, 2011).

The structures appear in SMILES notation. Activity calls are given as the source filed them.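 The calls were made as follows: active = mean EC50 of 20 µM or lower; inactive = the rest.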

For this experiment, the target named is CHO-CHOP luciferase reporter, UPR apoptotic arm activation. Briefly: CHOP luciferase reporter activation in CHO cells – cell-based, CHO-CHOP line, luminescence, set 2, SAR follow-up (AID 588594). Put shortly:
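material = CHO cells, stable CHOP luciferase reporter | amount = 500 cells/well | benchmarks = high tunicamycin 10 µg/mL, low DMSO alone | detection = luminescence after Steady-Glo luciferase reagent addition | times = seeding 16-18 h before compounds, 6 h exposure at 37 °C | dosing = compound dose-response series, final DMSO at most 1%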
Take `O=C(Nc1nc2ccc(F)c(F)c2s1)c1ccccn1`: the EC50 was 5.59 µM. `O=C(Nc1ccc(S(=O)(=O)N2CCC(F)CC2)cc1)c1ccc([N+](=O)[O-])o1`: the EC50 is 0.774 µM. In the case of `CC1(C)CCN(S(=O)(=O)c2ccc(NC(=O)c3ccc(C(F)(F)F)o3)cc2)CC1` it was > 80 µM (inactive); in that of `O=C(Nc1nc2c(F)c(F)ccc2s1)c1ccccn1`, 9.88 µM; in that of `O=C(Nc1ccc(S(=O)(=O)C2CCOCC2)cc1)c1ccc([N+](=O)[O-])o1`, 1.19 µM. With `CC1CN(S(=O)(=O)c2ccc(NC(=O)c3ccc([N+](=O)[O-])o3)cc2)CC(C)O1` (stereo not drawn) the figure was 1.36 µM; with `O=C(Nc1nc2cc(F)c(F)cc2s1)c1ccccn1`, 8.28 µM; with `O=C(Nc1nc2cccc(F)c2s1)c1ccccn1`, 7 µM. With `CC1(C)CCN(S(=O)(=O)c2ccc(NC(=O)c3cccc([N+](=O)[O-])c3)cc2)CC1` the figure was > 80 µM (inactive); with `O=C(Nc1nc2cc(F)cc(F)c2s1)c1ccccn1`, 6.87 µM. As for `O=C(Nc1nc2ccc(C(F)(F)F)cc2s1)c1ccccn1`, the EC50 is 4.68 µM. In the case of `O=C(Nc1ccc(S(=O)(=O)N2CCC(Cl)CC2)cc1)c1ccc([N+](=O)[O-])o1` it was 0.739 µM; in that of `O=C(Nc1nc2c(F)ccc(F)c2s1)c1ccccn1`, 6.65 µM; in that of `CC(C)(C)C1CCN(S(=O)(=O)c2ccc(NC(=O)c3ccc([N+](=O)[O-])o3)cc2)CC1`, 0.676 µM. In the case of `O=C(Nc1nc2ccc(Cl)cc2s1)c1ccccn1` it was 5.99 µM; in that of `Cn1c([N+](=O)[O-])cnc1C(=O)Nc1ccc(S(=O)(=O)N2CCC(C)(C)CC2)cc1`, > 77.5 µM (inactive); in that of `O=C(Nc1nc2cc(F)ccc2s1)c1ccccn1`, 7.13 µM. On to `O=C(Nc1ccc(S(=O)(=O)N2CCC3(CCCCC3)CC2)cc1)c1ccc([N+](=O)[O-])o1`, for which the EC50 was 0.732 µM.

By EC50 is commonly meant the concentration at which the effect is half-maximal.
